Reference: ChEMBL document CHEMBL1938374, “Synthesis and biological characterization of 3-substituted-1H-indoles as ligands of GluN2B-containing N-methyl-D-aspartate receptors” (J Med Chem, 2011)
Activity calls are given as the source filed them. The rule behind the calls is not given here.

What was measured:
[1] = biological target: Glutamate receptor ionotropic, NMDA 2B (Rattus norvegicus) (UniProt Q00960); assay: Displacement of [3H]ifenprodil from GluN2B/NMDA in Wistar rat cerebral cortex at 10 uM after 120 mins by scintillation counting; assay type: tissue-based
Chain of Glutamate receptor ionotropic, NMDA 2B (Rattus norvegicus) (Q00960 27-1482 limits assumed): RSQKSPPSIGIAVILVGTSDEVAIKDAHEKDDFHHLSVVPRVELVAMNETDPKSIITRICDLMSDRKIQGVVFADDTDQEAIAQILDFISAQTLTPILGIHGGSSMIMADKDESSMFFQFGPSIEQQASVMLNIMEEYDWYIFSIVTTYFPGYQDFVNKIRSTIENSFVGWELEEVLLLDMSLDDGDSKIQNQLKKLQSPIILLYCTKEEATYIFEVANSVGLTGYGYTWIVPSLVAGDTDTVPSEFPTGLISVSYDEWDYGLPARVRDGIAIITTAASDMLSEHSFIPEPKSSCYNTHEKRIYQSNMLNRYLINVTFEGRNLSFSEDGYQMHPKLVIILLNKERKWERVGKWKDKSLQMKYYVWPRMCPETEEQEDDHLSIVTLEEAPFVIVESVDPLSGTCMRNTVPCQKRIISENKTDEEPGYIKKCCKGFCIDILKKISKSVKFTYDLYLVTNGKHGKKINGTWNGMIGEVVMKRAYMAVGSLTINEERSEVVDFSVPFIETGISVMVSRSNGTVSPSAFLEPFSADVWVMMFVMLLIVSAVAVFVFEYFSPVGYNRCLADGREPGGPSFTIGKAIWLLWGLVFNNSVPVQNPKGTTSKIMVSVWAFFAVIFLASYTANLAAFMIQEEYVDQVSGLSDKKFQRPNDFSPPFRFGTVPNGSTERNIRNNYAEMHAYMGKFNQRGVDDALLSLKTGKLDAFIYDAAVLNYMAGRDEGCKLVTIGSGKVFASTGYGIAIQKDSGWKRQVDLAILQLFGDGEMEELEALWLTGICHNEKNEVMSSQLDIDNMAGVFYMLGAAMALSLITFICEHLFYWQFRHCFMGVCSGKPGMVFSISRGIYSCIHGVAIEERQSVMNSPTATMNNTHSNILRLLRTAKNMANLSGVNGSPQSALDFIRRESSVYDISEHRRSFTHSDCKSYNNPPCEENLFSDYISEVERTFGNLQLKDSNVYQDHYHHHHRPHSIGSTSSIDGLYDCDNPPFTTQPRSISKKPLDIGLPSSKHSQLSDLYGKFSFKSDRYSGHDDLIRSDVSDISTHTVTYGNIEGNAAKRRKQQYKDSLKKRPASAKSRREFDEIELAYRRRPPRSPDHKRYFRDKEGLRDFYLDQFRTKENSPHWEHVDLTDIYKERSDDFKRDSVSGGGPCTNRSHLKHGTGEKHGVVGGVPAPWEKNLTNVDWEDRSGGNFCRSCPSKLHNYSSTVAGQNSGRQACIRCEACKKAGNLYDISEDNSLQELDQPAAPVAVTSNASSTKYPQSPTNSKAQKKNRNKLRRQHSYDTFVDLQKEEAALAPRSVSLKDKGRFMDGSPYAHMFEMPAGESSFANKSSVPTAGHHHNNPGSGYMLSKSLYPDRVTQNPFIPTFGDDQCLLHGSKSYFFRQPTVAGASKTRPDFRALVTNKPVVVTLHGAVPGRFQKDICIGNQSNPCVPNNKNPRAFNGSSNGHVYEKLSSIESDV

Mus musculus [2] = assay: Anticonvulsant activity in DBA/2 mouse assessed as inhibition of audiogenic tonic seizures administered as ip, 30 mins prior to auditory stimulation measured for 60 secs; assay type: functional; details: DBA/2, ip
Method in brief: (§1)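 Seizure ED50 values, in μmol/kg, were computed by the Litchfield and Wilcoxon method. At least 32 animals went into each ED50, and 95% confidence limits are reported.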

Mus musculus [3] = assay: Anticonvulsant activity in DBA/2 mouse assessed as inhibition of audiogenic clonic seizures administered as ip, 30 mins prior to auditory stimulation measured for 60 secs; assay type: functional; details: DBA/2, ip; method in brief: as §1
[4] = biological target: Glutamate receptor ionotropic, NMDA 2B (Rattus norvegicus, UniProt Q00960); assay: Displacement of [3H]ifenprodil from GluN2B/NMDA in Wistar rat cerebral cortex after 120 mins by scintillation counting; assay type: tissue-based
Chain of Glutamate receptor ionotropic, NMDA 2B (Q00960 whole entry): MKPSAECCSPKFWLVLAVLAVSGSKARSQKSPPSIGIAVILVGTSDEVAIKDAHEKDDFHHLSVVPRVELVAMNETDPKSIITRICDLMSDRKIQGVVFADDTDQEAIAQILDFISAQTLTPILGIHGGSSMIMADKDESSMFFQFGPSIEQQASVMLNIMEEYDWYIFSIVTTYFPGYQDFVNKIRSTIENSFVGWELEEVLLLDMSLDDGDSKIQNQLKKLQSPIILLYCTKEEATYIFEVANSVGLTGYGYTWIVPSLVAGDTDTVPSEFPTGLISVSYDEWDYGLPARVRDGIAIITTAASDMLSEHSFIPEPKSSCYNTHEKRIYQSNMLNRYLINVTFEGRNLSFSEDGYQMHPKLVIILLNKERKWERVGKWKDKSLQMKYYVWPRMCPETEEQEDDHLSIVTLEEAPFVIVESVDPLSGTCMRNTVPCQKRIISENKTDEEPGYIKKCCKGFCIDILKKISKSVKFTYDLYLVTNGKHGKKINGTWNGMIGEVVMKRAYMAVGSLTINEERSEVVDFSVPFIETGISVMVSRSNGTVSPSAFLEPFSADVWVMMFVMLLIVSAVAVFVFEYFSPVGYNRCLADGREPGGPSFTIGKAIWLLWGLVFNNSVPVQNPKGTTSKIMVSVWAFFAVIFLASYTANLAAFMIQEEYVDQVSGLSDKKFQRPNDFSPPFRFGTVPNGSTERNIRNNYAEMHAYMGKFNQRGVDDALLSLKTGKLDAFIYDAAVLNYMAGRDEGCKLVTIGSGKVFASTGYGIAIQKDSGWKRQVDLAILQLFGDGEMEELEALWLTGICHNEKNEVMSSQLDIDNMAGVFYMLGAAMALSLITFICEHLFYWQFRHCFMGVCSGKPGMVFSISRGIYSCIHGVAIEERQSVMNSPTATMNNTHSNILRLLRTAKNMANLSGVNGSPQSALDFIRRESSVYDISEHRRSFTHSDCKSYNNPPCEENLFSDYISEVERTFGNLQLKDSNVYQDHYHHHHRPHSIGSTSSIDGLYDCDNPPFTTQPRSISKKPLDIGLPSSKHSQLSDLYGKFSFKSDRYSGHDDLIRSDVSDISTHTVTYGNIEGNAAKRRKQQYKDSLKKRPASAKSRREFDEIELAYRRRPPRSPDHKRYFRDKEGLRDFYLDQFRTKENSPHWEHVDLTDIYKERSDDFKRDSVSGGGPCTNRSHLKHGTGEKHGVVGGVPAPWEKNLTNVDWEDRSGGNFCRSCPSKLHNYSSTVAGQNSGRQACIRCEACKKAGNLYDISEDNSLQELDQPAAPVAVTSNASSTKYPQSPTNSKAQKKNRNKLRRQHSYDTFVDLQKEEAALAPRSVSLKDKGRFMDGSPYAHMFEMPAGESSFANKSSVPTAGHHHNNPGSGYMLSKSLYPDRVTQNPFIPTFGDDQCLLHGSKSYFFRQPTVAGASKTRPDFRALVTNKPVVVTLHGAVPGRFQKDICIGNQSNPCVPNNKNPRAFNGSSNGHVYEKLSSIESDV

[5] = biological target: Sigma non-opioid intracellular receptor 1 (Cavia porcellus, UniProt Q60492); assay: Displacement of [3H](+)pentazocine from sigma 1 receptor in guinea pig brain membrane after 150 mins by liquid scintillation counting; assay type: cell membranes
Chain of Sigma non-opioid intracellular receptor 1 (Q60492 whole entry): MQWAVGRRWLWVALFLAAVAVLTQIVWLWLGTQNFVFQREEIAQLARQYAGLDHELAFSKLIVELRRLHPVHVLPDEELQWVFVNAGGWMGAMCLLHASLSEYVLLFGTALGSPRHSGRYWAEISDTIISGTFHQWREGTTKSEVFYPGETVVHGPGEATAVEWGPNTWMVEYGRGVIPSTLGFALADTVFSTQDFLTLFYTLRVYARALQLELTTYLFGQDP

[6] = Displacement of [3H]DTG from sigma 2 receptor after 120 mins by liquid scintillation counting in presence of (+)-SKF10,047
[7] = biological target: Glutamate receptor ionotropic, NMDA 2B (Mus musculus) (UniProt Q01097); assay: Antagonist activity at GluN2B/NMDA in FVB mouse CA1 pyramidal neurons assessed as reduction in NMDA-mediated inward current at 10 uM measured for 5 mins by whole-cell patch clamp assay in presence of glycine and tetrodotoxin; assay type: functional, cell-based; details: Pyramidal neuron
Chain of Glutamate receptor ionotropic, NMDA 2B (Mus musculus) (Q01097 whole entry): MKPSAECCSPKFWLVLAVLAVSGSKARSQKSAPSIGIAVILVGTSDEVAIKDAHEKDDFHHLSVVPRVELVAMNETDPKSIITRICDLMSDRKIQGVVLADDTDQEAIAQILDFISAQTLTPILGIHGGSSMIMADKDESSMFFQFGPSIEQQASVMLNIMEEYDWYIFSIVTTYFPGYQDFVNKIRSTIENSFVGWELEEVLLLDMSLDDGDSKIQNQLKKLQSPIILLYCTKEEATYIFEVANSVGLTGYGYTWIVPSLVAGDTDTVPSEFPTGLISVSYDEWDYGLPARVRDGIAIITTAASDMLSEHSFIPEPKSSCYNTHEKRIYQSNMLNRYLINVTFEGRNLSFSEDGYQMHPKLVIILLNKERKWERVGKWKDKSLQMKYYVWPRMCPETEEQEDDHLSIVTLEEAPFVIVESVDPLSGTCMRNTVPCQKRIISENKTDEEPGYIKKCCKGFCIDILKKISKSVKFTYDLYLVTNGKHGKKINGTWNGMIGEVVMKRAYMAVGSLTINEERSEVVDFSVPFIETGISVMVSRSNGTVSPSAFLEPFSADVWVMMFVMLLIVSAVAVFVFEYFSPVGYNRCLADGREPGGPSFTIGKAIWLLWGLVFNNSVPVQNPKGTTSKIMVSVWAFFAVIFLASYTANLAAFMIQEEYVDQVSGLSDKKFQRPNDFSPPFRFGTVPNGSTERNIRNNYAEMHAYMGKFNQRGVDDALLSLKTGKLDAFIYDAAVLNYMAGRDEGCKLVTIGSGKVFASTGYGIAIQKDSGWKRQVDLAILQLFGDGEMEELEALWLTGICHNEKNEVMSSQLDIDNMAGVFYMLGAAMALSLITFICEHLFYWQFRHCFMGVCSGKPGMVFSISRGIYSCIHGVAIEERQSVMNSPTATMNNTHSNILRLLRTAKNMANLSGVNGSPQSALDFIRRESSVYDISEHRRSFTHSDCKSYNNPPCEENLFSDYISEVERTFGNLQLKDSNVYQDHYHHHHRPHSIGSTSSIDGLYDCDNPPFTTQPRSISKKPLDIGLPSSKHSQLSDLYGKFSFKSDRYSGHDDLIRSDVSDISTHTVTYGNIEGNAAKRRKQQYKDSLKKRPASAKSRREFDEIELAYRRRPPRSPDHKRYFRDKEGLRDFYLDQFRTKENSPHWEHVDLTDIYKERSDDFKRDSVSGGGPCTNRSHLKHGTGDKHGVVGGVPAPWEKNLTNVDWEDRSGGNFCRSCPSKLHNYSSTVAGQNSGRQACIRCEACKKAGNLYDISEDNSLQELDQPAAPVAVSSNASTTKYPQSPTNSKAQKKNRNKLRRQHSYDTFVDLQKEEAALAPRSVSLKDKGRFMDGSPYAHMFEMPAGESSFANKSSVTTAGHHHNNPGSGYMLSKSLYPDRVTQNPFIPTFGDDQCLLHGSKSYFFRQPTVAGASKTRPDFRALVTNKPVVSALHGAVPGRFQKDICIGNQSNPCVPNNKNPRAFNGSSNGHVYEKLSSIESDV

| SMILES | Activity [1] [%] | ED50 (Mus musculus [2]) [µmol/kg] | ED50 (Mus musculus [3]) [µmol/kg] | IC50 [4] [nM] | Ki [5] [nM] | Ki [6] [nM] | Activity [7] |
| --- | --- | --- | --- | --- | --- | --- | --- |
| COc1ccc2[nH]cc(C(=O)CN3CCC(Cc4ccccc4)CC3)c2c1 | 86 |  |  |  |  |  |  |
| COc1ccc2c(C(=O)C(=O)N3CCC(Cc4ccccc4)CC3)c[nH]c2c1 |  | 4.68 | 11.9 |  |  |  |  |
| O=C(C(=O)N1CCC(Cc2ccccc2)CC1)c1c[nH]c2c(O)cccc12 | 79 | 36.2 | 80.5 | 1990 |  |  |  |
| COc1ccc2c(C(=O)CN3CCC(Cc4ccccc4)CC3)c[nH]c2c1 | 4 | 30.1 | 67.8 |  |  |  |  |
| O=C(CN1CCC(Cc2ccccc2)CC1)c1c[nH]c2c(O)cccc12 | 72 | 53.8 | > 100 | 7140 |  |  |  |
| COc1cccc2c(C(=O)CN3CCC(Cc4ccccc4)CC3)c[nH]c12 | 62 | 35.8 | 80.3 | 2910 |  |  |  |
| O=C(CN1CCC(Cc2ccccc2)CC1)c1c[nH]c2ccc(O)cc12 |  |  |  |  | > 1000 | 76.5 | Active |
| COc1ccc2[nH]cc(C(=O)CN3CCN(Cc4ccccc4)CC3)c2c1 |  | 63.8 | 98.7 |  |  |  |  |
| COc1cccc2c(C(=O)C(=O)N3CCC(Cc4ccccc4)CC3)c[nH]c12 | 33 | 27.4 | 51.4 |  |  |  |  |
| O=C(CN1CCC(Cc2ccccc2)CC1)c1c[nH]c2cc(O)ccc12 | 92 | 53.7 | 95.4 | 17 | > 1000 | 43 | inactive |
| O=C(CN1CCN(Cc2ccccc2)CC1)c1c[nH]c2ccc(O)cc12 | 27 | 44.9 | > 100 |  | 437 | 557 |  |
| COc1ccc2[nH]cc(C(=O)C(=O)N3CCC(Cc4ccccc4)CC3)c2c1 | 9 |  |  |  |  |  |  |
| COc1cccc2[nH]cc(C(=O)CN3CCC(Cc4ccccc4)CC3)c12 | 82 | 16.2 | 32.7 | 324 |  |  |  |
| COc1cccc2[nH]cc(C(=O)C(=O)N3CCC(Cc4ccccc4)CC3)c12 | 14 | 76.7 | > 100 |  |  |  |  |
| O=C(C(=O)N1CCC(Cc2ccccc2)CC1)c1c[nH]c2cccc(O)c12 | 24 | 28.9 | 52.1 |  |  |  |  |
| O=C(CN1CCN(Cc2ccccc2)CC1)c1c[nH]c2ccccc12 | 14 |  |  |  |  |  |  |
| O=C(C(=O)N1CCC(Cc2ccccc2)CC1)c1c[nH]c2ccc(O)cc12 |  |  |  |  | > 1000 |  |  |
| O=C(CN1CCC(Cc2ccccc2)CC1)c1c[nH]c2cccc(O)c12 | 77 | 13.7 | 68.1 | 6640 |  |  |  |
| O=C(C(=O)N1CCC(Cc2ccccc2)CC1)c1c[nH]c2cc(O)ccc12 | 92 | 38.9 | 84.4 | 22 | > 1000 |  |  |
